Experimental data gathered from unrelated publications.

Structure (SMILES) | target or system | assay | test system | conditions | measurement | result
O=C([O-])C(=O)[O-].[NH-][C@@H]1CCCC[C@H]1[NH-].[Pt+4] (relative stereo) |  |  | rat, plasma | intravenous, 5 mg/kg | AUC(0-inf) | 2540 ng·h/mL
O=c1c(O[C@@H]2O[C@H](CO)[C@@H](O)[C@H](O)[C@H]2O)c(-c2ccc(O)cc2)oc2cc(O)cc(O)c12 | HCT-116 | cell growth or viability, WST-1 |  |  | IC50 | 36.6 µM
CC[C@@H]1CN2CCc3c([nH]c4cccc(OC)c34)[C@H]2C[C@@H]1/C(=C\OC)C(=O)OC |  |  | Caco-2 | pH 7.4 | Papp A→B | 14.2 cm/s
Cl.Cl.O=C(CCN1CCCCC1)c1ccc(-c2ccc(C(=O)CCN3CCCCC3)cc2)cc1 |  |  | Sprague-Dawley rat, plasma | oral, 100 mg/kg | AUC(0-t) | 978 ng·h/mL
O=C(Nc1ccc2c(c1)B(O)OC2)c1ccc(Oc2ccccc2)cc1 |  |  | PAMPA | 200 µM, 5 h, pH 7.4 | Papp | 0.82 ×10⁻⁶ cm/s
CCCCCCCCCCCC(=O)NC(C)(C)C(=O)N1CCC[C@H]1C(=O)NC(C)(C)C(=O)NC(C)(C)C(=O)N1CCC[C@H]1C(=O)NC(C)(C)C(=O)NC(C)(C)C(=O)N1CCC[C@H]1C(=O)N[C@@H](C)C(=O)NC(C)(C)C(=O)NCCC(=O)N[C@@H](C)C(=O)NC(C)(C)C(=O)NC(C)(C)C(=O)NCCC(=O)NC(C)(C)C(=O)NC(C)(C)C(=O)NC(C)(C)C(=O)N[C@@H](C)C(=O)NCCC(=O)O | HCT-116 | cell growth or viability, MTT |  | 24 h | IC50 | 1 µM
CN(C)C(=O)Oc1cc(OC(=O)N(C)C)cc(-c2cc3ccc(O)cc3o2)c1 |  |  | male rat, plasma | intravenous, 5 mg/kg | AUC(0-t) | 589 ng·h/mL
COC(=O)C(NC(=O)c1cn(CCCCCF)c2ccccc12)C(C)(C)C (centres unmarked) |  |  | male Sprague-Dawley rat, plasma | subcutaneous, 200 µg/kg | AUC(0-t) | 37.7 ng·h/mL
OC[C@@H](O)[C@@H](O)[C@H](O)[C@H](O)CO |  |  | Caco-2 |  | Papp A→B | 0.249 ×10⁻⁶ cm/s
CC(C)(C)[C@H](NC(=O)[C@H](CCONC(=N)N)NC(=O)Cc1ccc(CNC(=N)N)cc1)C(=O)N[C@@H](CCONC(=N)N)C(=O)NCc1ccc(C(=N)N)cc1 |  |  | male Sprague-Dawley rat, plasma | intravenous, 1 mg/kg | AUC(0-t) | 2090 ng·h/mL
N=c1c2c(-c3ccccc3)c(-c3ccccc3)n(Cc3ccccc3)c2ncn1[C@H]1CC[C@H](O)CC1 |  |  | female minipig, plasma | oral, 2.5 mg/kg, single dose | Cmax | 785 ng/mL
